Assay results taken from ChEMBL document CHEMBL4038310, “Scaffold Hopping and Optimization of Maleimide Based Porcupine Inhibitors” (J Med Chem, 2017).
Converted amounts (≈) assume the structure as drawn.

Experiments:
[1] = Tmax in CD1 mouse at 5 mg/kg administered as single dose via oral gavage after 24 hrs by LC/MS analysis; format: ADME, organism-based; details: in vivo
How it was run: (§1)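 Female CD-1 mice, 6-8 weeks, 26 ± 3 g; single oral gavage dose of 5 mg/kg; three mice per time point. Sampling by cardiac puncture after CO2 euthanasia at pre-dose and from 5 or 10 min up to 24 h into K3EDTA. Plasma was extracted with acetonitrile/formic acid, carbamazepine internal standard, and analysed by LC-MS/MS (ESI+, MRM). Parameters were derived non-compartmentally.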

[2] = Bioavailability in Sprague-Dawley rat plasma at 2 mg/kg, iv; format: ADME, organism-based
How it was run: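 Male Sprague Dawley rats were given a 2 mg/kg intravenous dose and compared with a 10 mg/kg oral dose. Absolute F = (AUC0-inf po/AUC0-inf iv) × (dose iv/dose po) × 100.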

[3] = Thermodynamic solubility of compound at pH 4; format: physicochemical; details: buffer, read-out: Therm_solubility
[4] = test system: Mus musculus; experiment: Bioavailability in CD1 mouse at 1 mg/kg, iv administered as single dose after 24 hrs by LC/MS analysis; format: ADME, organism-based; details: in vivo
How it was run: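 Female CD-1 mice received a single 1 mg/kg tail-vein dose, with three mice per time point and plasma sampled up to 24 h. Quantitation was by LC-MS/MS against standards in blank mouse plasma. Absolute oral F = (AUC0-inf po/AUC0-inf iv) × (dose iv/dose po) × 100, using the 5 mg/kg oral gavage arm.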

[5] = Thermodynamic solubility of compound at pH 7.4; format: physicochemical; details: buffer, read-out: Therm_solubility
[6] = AUC in Sprague-Dawley rat at 10 mg/kg, po; format: ADME, organism-based; details: in vivo
How it was run: (§2)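 Male Sprague Dawley rats received a single oral dose of 10 mg/kg. A plasma concentration-time profile was obtained, and PK parameters were calculated by the non-compartmental method.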

[7] = Cmax in CD1 mouse at 5 mg/kg administered as single dose via oral gavage after 24 hrs by LC/MS analysis; format: ADME, organism-based; design: dose 5 mg/kg, route oral; details: in vivo; how it was run: as §1
[8] = Cmax in Sprague-Dawley rat at 10 mg/kg, po; format: ADME, organism-based; design: dose 10 mg/kg, route oral; details: in vivo; how it was run: as §2

SMILES | Tmax [1] [min] | solubility thermodynamic [3] [µg/mL] | solubility thermodynamic [5] [µg/mL] | Cmax [7] [ng/mL] | also measured
O=C(CN1CCCC2=C1C(=O)N(C1CC1)C2=O)Nc1ccc(-c2cccnc2)nn1 | 30 | 141 (≈ 349 µM) | 60 (≈ 148 µM) | 4030 | bioavailability [2]: 81%; F [4]: 100%; AUC [6]: 81200 ng·h/mL; Cmax [8]: 17300 ng/mL
O=C(CN1CCCC2=C1C(=O)N(C1CC1)C2=O)Nc1ccc(-c2cncc(F)c2)nn1 | 30 | 13.8 (≈ 32.7 µM) | 14.9 (≈ 35.3 µM) | 3290 | 
CN1C(=O)C2=C(C1=O)N(CC(=O)Nc1ccc(-c3ccccc3)nn1)CCC2 |  |  | 3.34 (≈ 8.85 µM) |  | 
CN1C(=O)C2=C(C1=O)N(CC(=O)Nc1ccc(-c3nccs3)cc1)CCC2 |  | 1.1 (≈ 2.88 µM) | 1.26 to 1.3 (≈ 3.29 to 3.4 µM) |  | 
CN1C(=O)c2cccc(CC(=O)Nc3ccc(-c4nccs4)cc3)c2C1=O |  |  | 0.42 (≈ 1.11 µM) |  | 
CN1C(=O)C2=C(C1=O)N(CC(=O)Nc1ccc(-c3cccnc3)nn1)CCC2 | 120 | 13.9 (≈ 36.7 µM) | 9.5 (≈ 25.1 µM) | 759 | 
CN1C(=O)C2=C(C1=O)N(CC(=O)Nc1ccc(-c3cccnc3)nc1)CCC2 |  |  | 13 (≈ 34.6 µM) |  | 
CN1C(=O)C2=C(C1=O)N(CC(=O)Nc1ccc(-c3ccccc3)nc1)CCC2 |  |  | 0.75 (≈ 1.99 µM) |  | 
CN1C(=O)C2=C(C1=O)N(CC(=O)Nc1ccc(-c3cncc(F)c3)nn1)CCC2 | 120 | 82 (≈ 207 µM) | 41 (≈ 103 µM) | 845 | 
CN1C(=O)C2=C(C1=O)N(CC(=O)Nc1ccc(-c3ccccc3)cc1)CCC2 |  |  | 2.1 (≈ 5.59 µM) |  | 
CN1C(=O)C2=C(C1=O)N(CC(=O)Nc1ccc(-c3ccccc3)cn1)CCC2 |  |  | 0.24 (≈ 0.638 µM) |  | 
Cc1ccc(-c2ccc(NC(=O)CN3CCCC4=C3C(=O)N(C)C4=O)nn2)cn1 | 10.2 | > 194 | 35.5 (≈ 90.5 µM) | 1050 | 
Cc1ccc(-c2ccc(NC(=O)CN3CCCC4=C3C(=O)N(C3CC3)C4=O)nn2)cn1 | 30 | > 41 | 11.1 (≈ 26.5 µM) | 1190 | 
